The text below walks through data of paper PMC10077566 (ACS Omega, 2023).

One data set addresses FABP3 (U-87-MG cells) (Homo sapiens, UniProt P05413). The experiment in a line: FABP3-mediated internalization, antibody labeling and FACS. The format is cell-based. The settings on record: serum-free, 10 μM, FACS, Coralite 594-conjugated FABP3 antibody. In outline: (§1)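 Cells were kept in serum-free neuronal basal medium with B27 and seeded at 1×10^4 cells/well in 6-well plates, then left to spread for 4 h at 37 °C, 5% CO2. They were incubated with Coralite 594-conjugated anti-FABP3 mouse antibody, then with the test compound (10 μM) for 24 h. Cells were trypsinized, pelleted at […] for 5 min, resuspended in FACS buffer and filtered. Flow cytometry used 582 nm excitation.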

For the next data set, the target named is FABP3 (U-138-MG cells) (Homo sapiens, UniProt P05413). Described as above. The format is cell-based. To be noted: serum-free, 10 μM, FACS, Coralite 594-conjugated FABP3 antibody. The gist of the method: as §1
FABP3 (U-138-MG cells), sequence (P05413 whole entry): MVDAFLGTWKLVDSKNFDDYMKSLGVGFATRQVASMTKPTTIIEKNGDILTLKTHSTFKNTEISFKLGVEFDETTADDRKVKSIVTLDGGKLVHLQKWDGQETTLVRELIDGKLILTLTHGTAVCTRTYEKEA
Another data set deals with primary mouse neurons. The data set can be described thus: MTT cytotoxicity / cell viability, noncancer cells. The format is cell-based. To be noted: 24 h, n = 3. In outline: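 Primary mouse neurons were grown in serum-free DMEM/F12-based neural medium with L-glutamine, HEPES, penicillin/streptomycin and supplement. They were plated at 1×10^4 cells/well and allowed to spread for 24 h at 37 °C, 5% CO2, then treated with the test compound at 2 or 10 μM for 24 h. MTT was added for 4 h, then solubilizing solution for 4 h. Absorbance was read at 560 and 590 nm. Runs were in triplicate, with Student's t tests.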

Another data set deals with U-87-MG cells. The data set can be described thus: Annexin V FITC-propidium iodide apoptosis assay, FACS. The format is cell-based, human. To be noted: Annexin V FITC/PI quadrant.
The subject of a further data set is U-87-MG spheroids. The data set can be described thus: Calcein-AM spheroid viability assay. The format is cell-based, human. The settings on record: 10 μM, 24 h; six-day old spheroids, 10000 cells/well. In outline:
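Six-day-old U-87-MG spheroids seeded at 10000 cells/well in U-bottom low-attachment 24-well plates from monolayers grown to 70% confluence, in serum-free B27 neuronal basal medium or FBS-supplemented EMEM, with medium changed every 3 days. Exposed to the test compound at 10 μM for 24 h, moved to a fresh plate, washed three times with assay buffer, then stained with 3 μM Calcein-AM for 1 h at 37 °C. Imaged by fluorescence.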

FABP3 (U-87-MG cells), sequence (P05413 whole entry): as above

Regarding ACGLSGLCVAK [A-COOP-K], the FABP3-mediated internalization entry on FABP3 (U-87-MG cells) and on FABP3 (U-138-MG cells) was “did not show internalization” each time.

For the compound `COc1cccc2c1C(=O)c1c(O)c3c(c(O)c1C2=O)C[C@@](O)(C(=O)CO)C[C@@H]3O[C@H]1C[C@H](N)[C@H](O)[C@H](C)O1` [DOX, doxorubicin], the cell viability (commonly the share of living cells, or the viability signal relative to a control) in the data set with primary mouse neurons (2 μM) is 49.3%; with primary mouse neurons (10 μM) it was 27.2%. The necrotic cells in the data set on U-87-MG cells (2 μM) is reported as 7.2%; in the data set on U-87-MG cells (10 μM), 24%. For the same compound, the “spheroid viability, Calcein-AM fluorescence” value with U-87-MG spheroids is recorded as “scattered viable cells were seen throughout the spheroid”.
